# According to ChEMBL document CHEMBL3585252, “Selaginellin and biflavonoids as protein tyrosine phosphatase 1B inhibitors from Selaginella tamariscina and their glucose uptake stimulatory effects” (Bioorg Med Chem, 2015):
# How the values were obtained:
# [1] = target: T1, Tyrosine-protein phosphatase non-receptor type 1 (Mus musculus) (UniProt P35821); assay: Inhibition of PTP1B in mouse 3T3L1 cells assessed as stimulation of 2-NBDG uptake preincubated for 24 hrs followed by 2-NBDG addition measured after 30 mins by fluorescence reader analysis; format: cell-based; conditions: 3T3-L1
# T1 sequence (whole entry): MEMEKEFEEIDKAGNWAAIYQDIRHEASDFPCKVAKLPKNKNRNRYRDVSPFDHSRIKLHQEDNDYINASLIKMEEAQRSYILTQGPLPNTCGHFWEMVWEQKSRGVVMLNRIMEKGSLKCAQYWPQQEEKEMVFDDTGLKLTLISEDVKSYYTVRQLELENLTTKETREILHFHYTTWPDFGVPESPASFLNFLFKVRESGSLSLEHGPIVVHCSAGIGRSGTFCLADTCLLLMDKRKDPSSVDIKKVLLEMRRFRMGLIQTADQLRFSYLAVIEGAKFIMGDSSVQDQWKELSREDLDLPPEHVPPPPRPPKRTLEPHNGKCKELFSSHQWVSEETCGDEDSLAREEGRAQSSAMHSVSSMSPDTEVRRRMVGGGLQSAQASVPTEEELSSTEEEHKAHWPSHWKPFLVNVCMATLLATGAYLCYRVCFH
# Procedure, shortened: (§1)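 3T3-L1 preadipocytes were grown to confluence and differentiated for 8 days (days 0–8). Mature adipocytes were treated with compound at 5 and 10 µM, or with insulin at 100 nM; DMSO was the vehicle control. 2-NBDG was then added for 30 min. Uptake is expressed as fold induction over the DMSO control.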
# [2] = target: T2, Tyrosine-protein phosphatase non-receptor type 1 (Homo sapiens, UniProt P18031); assay: Competitive inhibition of human recombinant PTP1B using p-NPP as substrate preincubated for 10 mins followed by substrate addition measured after 20 mins by Lineweaver-Burk/Dixon plot analysis
# T2 sequence (P18031 whole entry): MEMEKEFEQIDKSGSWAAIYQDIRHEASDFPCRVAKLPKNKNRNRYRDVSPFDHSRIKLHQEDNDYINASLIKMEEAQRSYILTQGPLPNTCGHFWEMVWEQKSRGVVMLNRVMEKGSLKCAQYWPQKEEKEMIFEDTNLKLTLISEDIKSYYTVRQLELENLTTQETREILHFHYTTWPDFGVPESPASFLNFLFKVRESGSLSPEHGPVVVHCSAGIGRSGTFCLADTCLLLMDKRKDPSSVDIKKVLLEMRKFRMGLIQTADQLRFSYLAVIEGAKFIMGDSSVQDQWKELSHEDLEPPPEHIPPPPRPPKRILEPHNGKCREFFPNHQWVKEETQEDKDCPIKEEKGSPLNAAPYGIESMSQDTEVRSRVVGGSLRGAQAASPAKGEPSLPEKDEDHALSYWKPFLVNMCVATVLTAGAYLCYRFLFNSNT
# Procedure, shortened: (§2)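 Kinetic mode and Ki came from Lineweaver–Burk and Dixon plots of initial velocity at several substrate and inhibitor concentrations. Ki was read as the negative x-axis value where three Dixon lines intersect. Data are the mean reciprocal initial velocity, n = 3 replicates per substrate concentration.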
# [3] = Cytotoxicity against mouse 3T3L1 cells assessed as inhibition of cell viability at 5 to 10 uM after 48 hrs by MTT assay; format: cell-based; conditions: 3t3-l1, 48 h
# Procedure, shortened: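 Differentiated 3T3-L1 adipocytes were exposed to compound at 5 and 10 µM without 2-NBDG. Viability was read by MTT assay.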
# [4] = target: T2, Tyrosine-protein phosphatase non-receptor type 1; assay: (§3) Inhibition of human recombinant PTP1B using p-NPP as substrate preincubated for 10 mins followed by substrate addition measured after 20 mins by microplate reader analysis
# Procedure, shortened: (§4)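 Enzyme inhibition was tested at graded concentrations. IC50 was obtained by regression analysis and reported as mean ± SD of three replicates.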
# [5] = target: T3, Tyrosine-protein phosphatase non-receptor type 1 (Homo sapiens) (UniProt P18031); assay: as §3; procedure, shortened: as §4
# T3 sequence (whole entry): T2 sequence (P18031 whole entry)
# [6] = target: T1, Tyrosine-protein phosphatase non-receptor type 1 (Mus musculus); assay: Inhibition of PTP1B in mouse 3T3L1 cells assessed as stimulation of 2-NBDG uptake at 10 uM preincubated for 24 hrs followed by 2-NBDG addition measured after 30 mins by fluorescence reader analysis relative to control; format: cell-based; conditions: 3T3-L1; procedure, shortened: as §1
# [7] = target: T2, Tyrosine-protein phosphatase non-receptor type 1; assay: Mixed-competitive inhibition of human recombinant PTP1B using p-NPP as substrate preincubated for 10 mins followed by substrate addition measured after 20 mins by Lineweaver-Burk/Dixon plot analysis; procedure, shortened: as §2
# [8] = target: T2, Tyrosine-protein phosphatase non-receptor type 1; assay: Uncompetitive inhibition of human recombinant PTP1B using p-NPP as substrate preincubated for 10 mins followed by substrate addition measured after 20 mins by Lineweaver-Burk/Dixon plot analysis; procedure, shortened: as §2
inhibition [1],Ki [2] [µM],IC50 [4] [µM],inhibition [5],fold change (FC) [6],Ki [7] [µM],Ki [8] [µM],SMILES,Activity [3]
Dose-dependent effect,10.7,9.6,Dose-dependent effect,,,,O=c1cc(-c2ccc(O)cc2)oc2c(-c3c(O)cc(O)c4c(=O)cc(-c5ccc(O)cc5)oc34)c(O)cc(O)c12 [CUPRESSUFLAVONE],Non-toxic
Dose-dependent effect,,4.5,Dose-dependent effect,1.44,4.6,,O=c1c(-c2c(O)cc(O)c3c(=O)cc(-c4ccc(O)cc4)oc23)c(-c2ccc(O)cc2)oc2cc(O)cc(O)c12,Non-toxic
Dose-dependent effect,,13.2,Dose-dependent effect,1.24,14.5,,O=C(O)c1c(-c2ccc(O)cc2)ccc(CO)c1C#Cc1ccc(O)cc1,Non-toxic
Dose-dependent effect,,9.8,Dose-dependent effect,,,10.4,O=C1C[C@@H](c2cc(-c3c(O)ccc4c(=O)cc(-c5ccc(O)cc5)oc34)c(O)cc2O)Oc2cc(O)cc(O)c21,Non-toxic
Dose-dependent effect,,5.4,Dose-dependent effect,1.47,4.5,,O=c1cc(-c2ccc(O)c(-c3c(-c4ccc(O)cc4)oc4cc(O)cc(O)c4c3=O)c2)oc2cc(O)cc(O)c12 [TAIWANIAFLAVONE],Non-toxic
Dose-dependent effect,,6.2,Dose-dependent effect,,6.8,,O=c1cc(-c2ccc(O)c(-c3c(O)cc4oc(-c5ccc(O)cc5)cc(=O)c4c3O)c2)oc2cc(O)cc(O)c12 [ROBUSTAFLAVONE],Non-toxic
Dose-dependent effect,,7.4,Dose-dependent effect,,7.8,,O=c1cc(-c2ccc(O)c(-c3c(O)cc(O)c4c(=O)cc(-c5ccc(O)cc5)oc34)c2)oc2cc(O)cc(O)c12 [AMENTOFLAVONE],Non-toxic
